Results published in ChEMBL document CHEMBL1914454, “Novel N-linked aminopiperidine inhibitors of bacterial topoisomerase type II: broad-spectrum antibacterial agents with reduced hERG activity” (J Med Chem, 2011).
In brackets after ≈: the same amount, converted by molar mass.

Tests used:
[1] = system: Staphylococcus aureus; assay: Antibacterial activity against methicillin-susceptible Staphylococcus aureus after 18 to 24 hrs by broth microdilution method; type: functional
How it was run: (§1)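 Broth microdilution following CLSI guidelines in Mueller Hinton broth. Compounds in DMSO, diluted to 2% DMSO final, 11 doubling dilutions from 64 to 0.06 μg/mL. Incubated at 35 °C for 18−24 h; growth read by absorbance at 620 nm.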

[2] = system: Pseudomonas aeruginosa; assay: Antibacterial activity against Pseudomonas aeruginosa PAO1 after 18 to 24 hrs by broth microdilution method; type: functional; how it was run: as §1
[3] = biological target: Voltage-gated inwardly rectifying potassium channel KCNH2 (Homo sapiens, UniProt Q12809); assay: Inhibition of human ERG by ionworks HT assay
[4] = system: Escherichia coli; assay: Antibacterial activity against Escherichia coli W3110 after 18 to 24 hrs by broth microdilution method; type: functional; conditions: K-12 substr. W3110; how it was run: as §1
[5] = Octanol-phosphate buffer partition coefficient, log D of the compound at pH 7.4 by LC/MS/UV analysis; conditions: octanol/phosphate buffer
[6] = system: Streptococcus pneumoniae; assay: Antibacterial activity against penicillin-susceptible Streptococcus pneumoniae D39 after 18 to 24 hrs by broth microdilution method; type: functional
How it was run: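 CLSI broth microdilution in 2.2% (w/v) Mueller Hinton broth with 0.65% (v/v) lysed horse blood. Compounds diluted from DMSO to 2% DMSO final, 11 doubling dilutions from 64 to 0.06 μg/mL. Incubated at 35 °C for 18−24 h; read at 620 nm.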

[7] = Inhibition of Escherichia coli ATPase activity of topoisomerase 4 ParC/ParE subunit assessed as reduction in inorganic phosphate production after 24 hrs by ammonium molybdate/malachite-green based assay
How it was run: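 Each reaction contained 0.5 nM each of E. coli ParC and ParE, 0.16 mM ATP and 0.005 mg/mL sheared salmon sperm DNA in 20 mM Tris pH 8.0 with 50 mM ammonium acetate, 8.0 mM MgCl₂, 0.5 mM EDTA, 5 mM DTT, 2.5% glycerol and 0.005% Brij-35. Compound dilution series; 24 h at room temperature. Quenched with malachite green; absorbance read at 650 nm. IC50 is the mean of three replicate experiments.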

[8] = Fraction unbound in human plasma at 10 uM after 16 hrs by equilibrium dialysis
[9] = Volume of distribution in Beagle dog at 3 mg/kg, iv; type: ADME, organism-based, Canis lupus familiaris; parameters: dose 3 mg/kg, route intravenous; conditions: in vivo
How it was run: (§2)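 Plasma was sampled from 0 to 24 h and drug measured by LC–MS/MS. Parameters came from noncompartmental analysis.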

[10] = Volume of distribution in Wistar Han rat at 3 mg/kg, iv; type: ADME, organism-based; parameters: dose 3 mg/kg, route intravenous; conditions: in vivo
How it was run: (§3)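 Groups of three Wistar Han rats got a 3 mg/kg iv bolus via a cannulated jugular vein. Serial whole-blood samples were taken at time intervals, and compound in plasma was quantified by LC–MS/MS. Parameters were estimated by a noncompartmental model.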

[11] = Clearance in Beagle dog at 3 mg/kg, iv; type: ADME, organism-based, Canis lupus familiaris; parameters: dose 3 mg/kg, route intravenous; conditions: in vivo; how it was run: as §2
[12] = Half life in Wistar Han rat at 3 mg/kg, iv; type: ADME, organism-based; parameters: dose 3 mg/kg, route intravenous; conditions: in vivo; how it was run: as §3
[13] = Half life in Beagle dog at 3 mg/kg, iv; type: ADME, organism-based, Canis lupus familiaris; parameters: dose 3 mg/kg, route intravenous; conditions: in vivo; how it was run: as §2
[14] = AUC in Wistar Han rat at 3 mg/kg, iv; type: ADME, organism-based; parameters: dose 3 mg/kg, route intravenous; conditions: plasma; how it was run: as §3
[15] = Oral bioavailability in Beagle dog at 10 mg/kg; type: ADME, organism-based, Canis lupus familiaris; conditions: in vivo; how it was run: as §2
[16] = AUC in Beagle dog at 3 mg/kg, iv; type: ADME, organism-based, Canis lupus familiaris; parameters: dose 3 mg/kg, route intravenous; conditions: plasma; how it was run: as §2
[17] = Clearance in Wistar Han rat at 3 mg/kg, iv; type: ADME, organism-based; parameters: dose 3 mg/kg, route intravenous; conditions: in vivo; how it was run: as §3
[18] = system: Mus musculus; assay: AUC (infinity) in Staphylococcus aureus ARC516 infected in CD1 mouse neutropenic thigh infection model at 36 mg/kg, ip qd by LC-MS/MS analysis; type: ADME, organism-based; parameters: dose 36 mg/kg, route intraperitoneal, time infinity; conditions: in vivo
How it was run: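 Plasma exposure in CD-1 mice, measured for analysis of the efficacy studies. Groups of three mice were sacrificed at timed intervals and whole blood was drawn by cardiac puncture. Plasma compound levels were measured by LC–MS/MS, and parameters were estimated by a noncompartmental model.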

[19] = AUC in Wistar Han rat at 4 mg/kg, iv; type: ADME, organism-based; parameters: dose 4 mg/kg, route intravenous; conditions: plasma
How it was run: (§4)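 Groups of three Wistar Han rats received a bolus injection into a cannulated jugular vein. Serial 200 μL whole-blood samples taken over time; plasma drug measured by LC-MS/MS; parameters estimated by noncompartmental analysis.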

[20] = system: Staphylococcus aureus; assay: Antibacterial activity against Staphylococcus aureus ARC516 infected in CD1 mouse neutropenic thigh infection model assessed as 1 log reduction in colony forming unit per […] at 24 mg/kg, ip qd administered 2 hrs post-infection measured 24 hrs post-treatment relative to vehicle treated control; type: functional; conditions: route intraperitoneal
How it was run: (§5)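 CD-1 mice were made neutropenic with ip cyclophosphamide, 150 mg/kg at 4 days and 100 mg/kg at 1 day before infection. Methicillin-susceptible strain, target inoculum 5 × 10⁵ cfu/thigh. Groups of five received ip drug q.d. in 5% dextrose with lactic acid, pH 5.0, starting 2 h post-infection; five mice got vehicle. At 24 h, thighs were homogenized, plated on tryptic soy agar and incubated at 37 °C overnight for cfu.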

[21] = system: Mus musculus; assay: AUC (infinity) in Staphylococcus aureus ARC516 infected in CD1 mouse neutropenic thigh infection model at 12 mg/kg, ip qd by LC-MS/MS analysis; type: ADME, organism-based; parameters: time infinity, dose 12 mg/kg, route intraperitoneal; conditions: in vivo
How it was run: (§6)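 CD-1 mice made neutropenic with ip cyclophosphamide (150 mg/kg day −4, 100 mg/kg day −1), thigh-infected with S. aureus ARC516 (target 5 × 10⁵ cfu/thigh). Dosed ip once daily starting 2 h post-infection, in 5% dextrose with lactic acid, pH 5.0. Groups of three sacrificed at timed intervals; cardiac-puncture blood; plasma analysed by LC-MS/MS; noncompartmental analysis.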

[22] = Volume of distribution in Wistar Han rat at 4 mg/kg, iv; type: ADME, organism-based; parameters: dose 4 mg/kg, route intravenous; conditions: in vivo; how it was run: as §4
[23] = Half life in Wistar Han rat at 4 mg/kg, iv; type: ADME, organism-based; parameters: dose 4 mg/kg, route intravenous; conditions: in vivo; how it was run: as §4
[24] = system: Staphylococcus aureus; assay: Antibacterial activity against Staphylococcus aureus ARC516 infected in CD1 mouse neutropenic thigh infection model assessed as 1 log reduction in colony forming unit per […] at 48 mg/kg, ip qd administered 2 hrs post-infection measured 24 hrs post-treatment relative to vehicle treated control; type: functional; conditions: route intraperitoneal; how it was run: as §5
[25] = Clearance in Wistar Han rat at 4 mg/kg, iv; type: ADME, organism-based; parameters: dose 4 mg/kg, route intravenous; conditions: in vivo; how it was run: as §4
[26] = system: Mus musculus; assay: AUC (infinity) in Staphylococcus aureus ARC516 infected in CD1 mouse neutropenic thigh infection model at 48 mg/kg, ip qd by LC-MS/MS analysis; type: ADME, organism-based; parameters: dose 48 mg/kg, route intraperitoneal, time infinity; conditions: in vivo; how it was run: as §6
[27] = system: Staphylococcus aureus; assay: Antibacterial activity against Staphylococcus aureus ARC516 infected in CD1 mouse neutropenic thigh infection model assessed as 1 log reduction in colony forming unit per […] at 12 mg/kg, ip qd administered 2 hrs post-infection measured 24 hrs post-treatment relative to vehicle treated control; type: functional; conditions: route intraperitoneal; how it was run: as §5
[28] = system: Staphylococcus aureus; assay: Antibacterial activity against Staphylococcus aureus ARC516 infected in CD1 mouse neutropenic thigh infection model assessed as 1 log reduction in colony forming unit per […] at 36 mg/kg, ip qd administered 2 hrs post-infection measured 24 hrs post-treatment relative to vehicle treated control; type: functional; conditions: route intraperitoneal; how it was run: as §5
[29] = system: Mus musculus; assay: AUC (infinity) in Staphylococcus aureus ARC516 infected in CD1 mouse neutropenic thigh infection model at 24 mg/kg, ip qd by LC-MS/MS analysis; type: ADME, organism-based; parameters: time infinity, dose 24 mg/kg, route intraperitoneal; conditions: in vivo; how it was run: as §6

Chain of Voltage-gated inwardly rectifying potassium channel KCNH2 (Q12809 whole entry): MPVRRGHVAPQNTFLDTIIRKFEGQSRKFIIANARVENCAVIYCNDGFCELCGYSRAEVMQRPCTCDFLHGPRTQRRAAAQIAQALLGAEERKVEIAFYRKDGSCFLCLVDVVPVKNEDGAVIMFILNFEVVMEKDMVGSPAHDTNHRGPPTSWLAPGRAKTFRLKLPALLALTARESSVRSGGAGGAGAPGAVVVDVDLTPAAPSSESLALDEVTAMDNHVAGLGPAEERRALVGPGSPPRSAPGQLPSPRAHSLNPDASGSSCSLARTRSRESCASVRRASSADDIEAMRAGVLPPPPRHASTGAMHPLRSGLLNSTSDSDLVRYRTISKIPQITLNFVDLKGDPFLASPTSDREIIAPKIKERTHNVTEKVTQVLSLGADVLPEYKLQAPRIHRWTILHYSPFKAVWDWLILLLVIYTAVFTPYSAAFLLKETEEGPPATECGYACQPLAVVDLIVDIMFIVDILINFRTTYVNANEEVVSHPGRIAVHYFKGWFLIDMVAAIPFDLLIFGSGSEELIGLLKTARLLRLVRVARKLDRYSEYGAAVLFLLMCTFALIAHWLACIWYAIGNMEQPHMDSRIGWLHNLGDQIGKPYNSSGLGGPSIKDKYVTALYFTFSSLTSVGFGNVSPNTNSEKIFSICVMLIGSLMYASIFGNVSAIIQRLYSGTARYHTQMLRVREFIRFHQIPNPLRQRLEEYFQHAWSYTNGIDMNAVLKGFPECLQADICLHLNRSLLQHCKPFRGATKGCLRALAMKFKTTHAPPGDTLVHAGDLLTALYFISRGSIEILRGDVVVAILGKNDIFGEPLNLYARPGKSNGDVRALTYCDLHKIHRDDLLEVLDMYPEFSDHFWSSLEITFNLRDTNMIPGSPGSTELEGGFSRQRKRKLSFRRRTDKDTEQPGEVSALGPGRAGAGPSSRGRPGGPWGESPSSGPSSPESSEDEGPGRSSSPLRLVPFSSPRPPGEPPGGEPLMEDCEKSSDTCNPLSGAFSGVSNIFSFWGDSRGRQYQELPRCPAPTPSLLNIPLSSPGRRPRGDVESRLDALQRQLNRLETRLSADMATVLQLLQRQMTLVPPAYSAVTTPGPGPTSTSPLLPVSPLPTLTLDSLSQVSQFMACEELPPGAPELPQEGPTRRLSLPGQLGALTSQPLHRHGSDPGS

Row | Structure (SMILES) | MIC [1] [mg/L] | MIC [2] [mg/L] | IC50 [3] [µM] | MIC [4] [mg/L] | logD [5] | MIC [6] [mg/L] | IC50 [7] [µM] | fraction unbound at 16 h, 10 µM [8] | Vd [9] [L/kg] | clearance [11] [L/h/kg] | half-life [13] [h] | AUC [16] [µg·h/mL] | other results
1 | COc1ccc2c(c1)N(CCN1CCC(NCc3ccc4c(n3)NC(=O)CO4)CC1)C(=O)OC2 | 1 (≈ 2.14 µM) | 4 (≈ 8.56 µM) | 42 | 0.5 (≈ 1.07 µM) | 0.5 | 0.5 (≈ 1.07 µM) | 0.0044 | 0.26 | – | – | – | – | –
2 | N#Cc1ccc2c(c1)N(CCN1CCC(NCc3ccc4c(n3)NC(=O)CO4)CC1)C(=O)CO2 | 0.13 (≈ 0.281 µM) | 2 (≈ 4.32 µM) | – | 0.25 (≈ 0.541 µM) | 0.24 | 0.5 (≈ 1.08 µM) | 0.0032 | – | 61 | 0.468 | 166 | 3.09 | Vd [10]: 23 L/kg; half-life [12]: 5.8 h; AUC [14]: 0.64 µg·h/mL; bioavailability [15]: 64%; clearance [17]: 3.96 L/h/kg
3 | COc1ncc2ncc(=O)n(CCN3CCC(NCc4cc5c(cn4)OCCO5)CC3)c2n1 | 0.25 (≈ 0.551 µM) | > 8 | 81 | 2 (≈ 4.41 µM) | 0.14 | 0.25 (≈ 0.551 µM) | 0.028 | 0.96 | – | – | – | – | –
4 | COc1ccc2ccc(=O)n(CCN3CCC(NCc4cc5c(cn4)OCCO5)CC3)c2n1 | 0.02 (≈ 0.0443 µM) | > 8 | 40 | 0.5 (≈ 1.11 µM) | 1.16 | 0.05 (≈ 0.111 µM) | 0.002 | 0.31 | – | – | – | – | –
5 | COc1ccc2ncc(=O)n(CCN3CCC(NCc4cc5c(cn4)OCCO5)CC3)c2c1 | 0.02 (≈ 0.0443 µM) | 4 (≈ 8.86 µM) | 19 | 0.5 (≈ 1.11 µM) | 0.93 | 0.06 (≈ 0.133 µM) | 0.005 | 0.57 | 11 | 1.26 | 8.3 | 2.3 | AUC [18]: 1.17 µg/h/mL; AUC [19]: 0.19 µg·h/mL; FC [20]: 1.17; AUC [21]: 0.47 µg/h/mL; Vd [22]: 32 L/kg; half-life [23]: 2.8 h; FC [24]: 2.79; clearance [25]: 20.3 L/h/kg; AUC [26]: 1.79 µg/h/mL; FC [27]: 0.05; FC [28]: 1.5; AUC [29]: 0.76 µg/h/mL
